Laboratory results from ChEMBL document CHEMBL4190396, “Discovery of Novel Small-Molecule Inhibitors of NF-κB Signaling with Antiinflammatory and Anticancer Properties” (J Med Chem, 2018).
Active and inactive are the calls of the source. The calls are words filed in the database; no cut-off is given here.

Columns and labels:
[1] = target: MAP kinase p38 (Mus musculus) (UniProt P47811+O08911+Q9WUI1+Q9Z1B7); test: Inhibition of LPS-induced p38 MAPK phosphorylation in mouse RAW264.7 cells at 1 to 10 uM preincubated for 1 hr followed by LPS stimulation for 15 to 30 mins by Western blot method; assay type: cell-based
How it was run: (§1)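 RAW 264.7 cells, 3×10^6 per dish overnight, pretreated 1 h with 1, 5 or 10 µM, then LPS 100 ng/mL for 15 or 30 min; nuclear/cytoplasmic lysates (20–30 µg) run on 10% SDS-PAGE, immunoblotted for phospho/total proteins, GAPDH loading control, ECL, densitometry; three independent experiments.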

[2] = test system: HeLa; test: Growth inhibition of human HeLa cells after 48 hrs by WST1 assay; assay type: functional
[3] = test system: RAW264.7; test: Inhibition of LPS-induced ERK phosphorylation in mouse RAW264.7 cells at 1 to 10 uM preincubated for 1 hr followed by LPS stimulation for 15 to 30 mins by Western blot method; assay type: cell-based; how it was run: as §1
[4] = target: Proto-oncogene tyrosine-protein kinase Src (Homo sapiens) (UniProt P12931); test: Inhibition of SRC (unknown origin) at 5 uM using KVEKIGEGTYGVVYK-amide as substrate by ADP-Glo kinase assay relative to control
[5] = test system: HeLa; test: Cell cycle arrest in human HeLa cells assessed as accumulation at S phase at 20 uM after 24 hrs by propidium iodide staining based flow cytometry (reference value: 34.9%); assay type: functional
How it was run: (§2)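 HeLa cells, 3×10^5/well, attached overnight, switched to serum-free medium for synchronisation, then DMSO or 5, 10, 20 µM for 24 h; cells fixed, PI-stained, G0/G1, S and G2/M fractions by flow cytometry; n = 3, mean ± SD.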

[6] = target: Proto-oncogene tyrosine-protein kinase Src (Mus musculus) (UniProt P05480); test: Inhibition of LPS-induced SRC phosphorylation in mouse RAW264.7 cells preincubated for 1 hr followed by LPS stimulation for 30 mins by Western blot method; assay type: cell-based; how it was run: as §1
[7] = test system: HeLa; test: Cell cycle arrest in human HeLa cells assessed as accumulation at S phase at 5 uM after 24 hrs by propidium iodide staining based flow cytometry (reference value: 34.9%); assay type: functional; how it was run: as §2
[8] = target: Tyrosine-protein kinase SYK (Mus musculus) (UniProt P48025); test: Inhibition of LPS-induced SYK phosphorylation in mouse RAW264.7 cells preincubated for 1 hr followed by LPS stimulation for 30 mins by Western blot method; assay type: cell-based; how it was run: as §1
[9] = target: Toll-like receptor 4 (Homo sapiens) (UniProt O00206); test: Antagonist activity at human TLR4 expressed in HEK293 cells assessed as decrease in LPS-induced NF-kappaB activation-mediated SEAP production at 10^-9 to 10^-5 M after 24 hrs by Quanti-blue-based assay; assay type: cell-based
How it was run: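 HEK293 cells stably carrying a human TLR plus an NF-κB-driven SEAP reporter, seeded 5×10^4/well for 24 h at 37 °C, then stimulated: Pam3CSK4 100 µg/mL (TLR1/2), Pam2CSK4 100 µg/mL, poly I:C 5 µg/mL (TLR3), LPS 20 ng/mL (TLR4), flagellin 100 ng/mL (TLR5), R848 1 µg/mL (TLR7, TLR8), CpG-ODN2006 1 µg/mL (TLR9). After 24 h with compound, supernatant mixed with QUANTI-Blue, 1 h 37 °C, OD 620 nm.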

[10] = test system: RAW264.7; test: Antiinflammatory activity in mouse RAW264.7 cells assessed as decrease in LPS-induced TNFalpha production preincubated for 30 mins followed by LPS stimulation measured after 18 hrs by ELISA; assay type: functional, cell-based
How it was run: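 RAW 264.7 cells, 1.5×10^6/well, 24 h, medium refreshed; pretreated with increasing compound 30 min, then LPS 100 ng/mL for 18 h; supernatant TNF-α quantified by sandwich ELISA against recombinant mouse standards.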

[11] = test system: HeLa; test: Cell cycle arrest in human HeLa cells assessed as accumulation at S phase at 10 uM after 24 hrs by propidium iodide staining based flow cytometry (reference value: 34.9%); assay type: functional; how it was run: as §2

Sequence of Proto-oncogene tyrosine-protein kinase Src (Mus musculus) (P05480 2-535 limits assumed): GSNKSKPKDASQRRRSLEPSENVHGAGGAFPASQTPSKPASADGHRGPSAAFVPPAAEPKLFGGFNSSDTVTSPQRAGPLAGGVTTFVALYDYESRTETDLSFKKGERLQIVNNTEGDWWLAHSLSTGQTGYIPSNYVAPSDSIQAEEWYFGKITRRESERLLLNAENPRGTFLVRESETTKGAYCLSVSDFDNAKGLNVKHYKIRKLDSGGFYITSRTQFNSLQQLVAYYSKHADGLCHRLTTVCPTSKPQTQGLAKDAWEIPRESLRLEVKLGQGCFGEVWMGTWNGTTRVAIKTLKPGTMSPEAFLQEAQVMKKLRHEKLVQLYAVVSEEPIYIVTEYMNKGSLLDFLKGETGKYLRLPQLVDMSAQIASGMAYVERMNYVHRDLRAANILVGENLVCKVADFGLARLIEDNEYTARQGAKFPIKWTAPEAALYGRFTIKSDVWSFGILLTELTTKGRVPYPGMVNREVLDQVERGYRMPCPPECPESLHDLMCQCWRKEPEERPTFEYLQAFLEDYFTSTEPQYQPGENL
Sequence of Toll-like receptor 4 (Homo sapiens) (O00206 whole entry): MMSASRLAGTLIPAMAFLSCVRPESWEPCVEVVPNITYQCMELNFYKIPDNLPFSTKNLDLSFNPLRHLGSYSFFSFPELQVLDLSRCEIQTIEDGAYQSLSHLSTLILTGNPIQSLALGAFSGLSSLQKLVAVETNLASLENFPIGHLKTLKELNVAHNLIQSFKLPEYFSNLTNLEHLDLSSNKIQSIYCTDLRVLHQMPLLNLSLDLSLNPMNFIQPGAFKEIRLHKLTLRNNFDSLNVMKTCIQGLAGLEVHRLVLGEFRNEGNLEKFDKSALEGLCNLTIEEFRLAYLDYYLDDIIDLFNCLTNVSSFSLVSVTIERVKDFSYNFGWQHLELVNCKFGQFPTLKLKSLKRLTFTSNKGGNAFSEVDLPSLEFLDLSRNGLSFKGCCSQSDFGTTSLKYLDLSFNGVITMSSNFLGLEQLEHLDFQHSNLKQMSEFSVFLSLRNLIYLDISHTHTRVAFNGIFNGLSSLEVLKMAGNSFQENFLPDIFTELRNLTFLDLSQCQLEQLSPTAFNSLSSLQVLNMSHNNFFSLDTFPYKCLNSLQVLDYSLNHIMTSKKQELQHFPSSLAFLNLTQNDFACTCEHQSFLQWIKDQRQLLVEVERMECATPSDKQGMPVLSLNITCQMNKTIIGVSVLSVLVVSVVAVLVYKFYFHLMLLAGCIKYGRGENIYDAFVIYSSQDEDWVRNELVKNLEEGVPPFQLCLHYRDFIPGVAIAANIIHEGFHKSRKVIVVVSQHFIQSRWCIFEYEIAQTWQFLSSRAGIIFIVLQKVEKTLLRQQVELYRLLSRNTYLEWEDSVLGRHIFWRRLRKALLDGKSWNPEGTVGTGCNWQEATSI
Sequence of Proto-oncogene tyrosine-protein kinase Src (Homo sapiens) (P12931 2-536 limits assumed): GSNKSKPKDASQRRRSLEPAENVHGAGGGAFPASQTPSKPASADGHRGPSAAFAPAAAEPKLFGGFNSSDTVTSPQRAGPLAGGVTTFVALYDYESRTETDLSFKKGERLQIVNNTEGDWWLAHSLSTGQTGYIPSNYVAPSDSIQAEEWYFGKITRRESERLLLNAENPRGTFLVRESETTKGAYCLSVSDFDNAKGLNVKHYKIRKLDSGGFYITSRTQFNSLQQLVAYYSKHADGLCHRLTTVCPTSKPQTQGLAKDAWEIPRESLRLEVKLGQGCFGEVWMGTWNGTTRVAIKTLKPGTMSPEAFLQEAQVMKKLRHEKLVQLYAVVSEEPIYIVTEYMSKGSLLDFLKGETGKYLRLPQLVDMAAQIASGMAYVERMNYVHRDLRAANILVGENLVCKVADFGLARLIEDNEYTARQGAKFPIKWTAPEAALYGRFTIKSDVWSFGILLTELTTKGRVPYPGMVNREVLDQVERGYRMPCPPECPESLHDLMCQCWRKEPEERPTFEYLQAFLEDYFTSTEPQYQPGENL
Sequence of Tyrosine-protein kinase SYK (Mus musculus) (P48025 whole entry, looked up): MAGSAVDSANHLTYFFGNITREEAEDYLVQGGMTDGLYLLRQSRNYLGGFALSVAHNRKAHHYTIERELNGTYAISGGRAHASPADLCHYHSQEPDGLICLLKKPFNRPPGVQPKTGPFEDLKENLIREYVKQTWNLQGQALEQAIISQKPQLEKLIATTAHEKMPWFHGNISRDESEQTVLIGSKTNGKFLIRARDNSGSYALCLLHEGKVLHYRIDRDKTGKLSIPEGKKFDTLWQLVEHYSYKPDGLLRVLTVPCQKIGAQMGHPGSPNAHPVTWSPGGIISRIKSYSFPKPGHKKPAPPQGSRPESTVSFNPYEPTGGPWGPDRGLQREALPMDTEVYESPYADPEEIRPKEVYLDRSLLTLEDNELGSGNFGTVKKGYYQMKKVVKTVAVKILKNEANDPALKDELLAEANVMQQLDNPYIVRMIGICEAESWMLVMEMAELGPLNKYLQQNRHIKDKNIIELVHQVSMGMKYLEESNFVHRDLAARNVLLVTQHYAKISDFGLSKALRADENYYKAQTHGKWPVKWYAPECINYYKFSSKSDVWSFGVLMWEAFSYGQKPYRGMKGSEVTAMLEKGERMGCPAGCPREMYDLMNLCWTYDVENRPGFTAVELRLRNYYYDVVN

inhibition [1]: inactive
GI50 [2]: 1350 nM
inhibition [4]: < 50%
inhibition [6]: Dose-dependent effect
inhibition [8]: Dose-dependent effect
inhibition [9]: Active
SMILES: O=C(NNC(=O)c1csc(-c2ccc(Cl)cc2Cl)n1)c1ccccn1
inhibition [3]: inactive
Activity [5]: 29.1%
Activity [7]: 48.4%
Activity [10]: Dose-dependent effect
Activity [11]: 41.7%
